Assay results pooled from the literature.
In brackets after ≈: the same amount, converted by molar mass.

| SMILES | tested on | assay | system | conditions | measurement | value |
| --- | --- | --- | --- | --- | --- | --- |
| O=C(N1CCC2(CC1)OCC(CN1CCCCS1(=O)=O)O2)C1(c2ccc(Cl)cc2)CCCC1 (centres unmarked) | Chikungunya virus | viral replication, inhibitor | – | 40 µM | inhibition | 55% |
| CC(Oc1ccc(O)cc1)(P(=O)(O)O)P(=O)(O)O | Chikungunya virus | viral replication | Vero | – | IC50 | 548 µM |
| COc1ccc(C=Nc2ccc(SCc3cc(=O)c(O)co3)cc2)cc1 | – | DPPH scavenging, absorbance | – | 30 min | IC50 | 15.6 µM |
| CC(C)(C(=O)N1CCC2(CC1)OCC(CN1CCCCS1(=O)=O)O2)c1ccccc1 (centres unmarked) | Chikungunya virus | viral replication, inhibitor | – | 40 µM | inhibition | < 50% |
| CC(C)C[C@@H](NC(=O)[C@H](C)NC(=O)CNC(=O)[C@@H](NC=O)C(C)C)C(=O)N[C@@H](C)C(=O)N[C@@H](C(=O)N[C@H](C(=O)N[C@@H](C(=O)N[C@@H](Cc1c[nH]c2ccccc12)C(=O)N[C@H](CC(C)C)C(=O)N[C@@H](Cc1cc2ccccc2[nH]1)C(=O)N[C@H](CC(C)C)C(=O)N[C@@H](Cc1c[nH]c2ccccc12)C(=O)N[C@H](CC(C)C)C(=O)N[C@@H](Cc1c[nH]c2ccccc12)C(=O)NCCO)C(C)C)C(C)C)C(C)C | MCF7 | cell growth or viability, SRB | – | 48 h | GI50 | 0.0233 µM |
| Cc1ccc(C=Nc2ccc(SCc3cc(=O)c(O)co3)cc2)cc1 | – | DPPH scavenging, absorbance | – | 30 min | IC50 | 9.06 µM |
| O=C(NCc1ccc(F)cc1)c1cn(Cc2ccc(F)cc2)c2ccc(Oc3ccccc3)cc2c1=O | MCF7 | cell growth or viability, MTT | – | – | IC50 | ≥ 200 µM |
| CC[C@H](C)C[C@H](C)CCCCCCCCC(=O)N[C@H]1C[C@@H](O)[C@@H](NCCN)NC(=O)[C@@H]2[C@@H](O)CCN2C(=O)[C@H]([C@H](O)CCN)NC(=O)[C@H]([C@H](O)[C@@H](O)c2ccc(O)cc2)NC(=O)[C@@H]2C[C@@H](O)CN2C(=O)[C@H]([C@@H](C)O)NC1=O | Candidozyma auris | microbial killing, broth dilution | – | 48 h | MFC | 8 µg/mL (≈ 7.32 µM) |
| CCc1ccc(C=Nc2ccc(SCc3cc(=O)c(O)co3)cc2)cc1 | – | DPPH scavenging, absorbance | – | 30 min | IC50 | 20.5 µM |
| O=C(NCc1ccc(F)cc1)c1cn(Cc2ccc(C(F)(F)F)cc2)c2ccc(Oc3ccccc3)cc2c1=O | MCF7 | cell growth or viability, MTT | – | 48 h | IC50 | 4.36 µM |
| CC(C)C[C@@H](NC(=O)[C@H](C)NC(=O)CNC(=O)[C@@H](NC=O)C(C)C)C(=O)N[C@@H](C)C(=O)N[C@@H](C(=O)N[C@H](C(=O)N[C@@H](C(=O)N[C@@H](Cc1c[nH]c2ccccc12)C(=O)N[C@H](CC(C)C)C(=O)N[C@@H](Cc1ccc2[nH]ccc2c1)C(=O)N[C@H](CC(C)C)C(=O)N[C@@H](Cc1c[nH]c2ccccc12)C(=O)N[C@H](CC(C)C)C(=O)N[C@@H](Cc1c[nH]c2ccccc12)C(=O)NCCO)C(C)C)C(C)C)C(C)C | MCF7 | cell growth or viability, SRB | – | 48 h | GI50 | 0.106 µM |
| COc1cccc(C=Nc2ccc(SCc3cc(=O)c(O)co3)cc2)c1 | – | DPPH scavenging, absorbance | – | 30 min | IC50 | 11.6 µM |
| S=c1[nH]nc(NCNc2n[nH]c(=S)s2)s1 | Xanthomonas oryzae | microbial growth | – | – | EC50 | 16 µg/mL (≈ 57.5 µM) |
| O=C(NCc1ccc(Cl)cc1)c1cn(Cc2ccc(Cl)cc2)c2ccc(Oc3ccccc3)cc2c1=O | MCF7 | cell growth or viability, MTT | – | 48 h | IC50 | 171 µM |
| O=c1cc(CSc2ccc(N=Cc3ccc([N+](=O)[O-])cc3)cc2)occ1O | – | DPPH scavenging, absorbance | – | 30 min | IC50 | 28.5 µM |
| O=C(NCc1ccc(C(F)(F)F)cc1)c1cn(Cc2ccc(F)cc2)c2ccc(Oc3ccccc3)cc2c1=O | MCF7 | cell growth or viability, MTT | – | 24 h | IC50 | 109 µM |
| CCCCCCN(CC1COC2(CCN(C(=O)C3(c4ccccc4)CCCC3)CC2)O1)S(=O)(=O)N(C)Cc1ccccc1 (centres unmarked) | Chikungunya virus | viral replication, inhibitor | – | 40 µM | inhibition | 70% |
